Experimental data from article PMC3445775 (Hepatology (Baltimore, Md.), 2012).
“Also recorded” adds a separate entry of the source.

Experiments:
human FATP5 = target: T1, human FATP5 (Homo sapiens, UniProt Q9Y2P5); assay type: cell-based; conditions: for inhibition of FATP5-mediated LCFA uptake: result in words
T1 sequence (Q9Y2P5 1-690): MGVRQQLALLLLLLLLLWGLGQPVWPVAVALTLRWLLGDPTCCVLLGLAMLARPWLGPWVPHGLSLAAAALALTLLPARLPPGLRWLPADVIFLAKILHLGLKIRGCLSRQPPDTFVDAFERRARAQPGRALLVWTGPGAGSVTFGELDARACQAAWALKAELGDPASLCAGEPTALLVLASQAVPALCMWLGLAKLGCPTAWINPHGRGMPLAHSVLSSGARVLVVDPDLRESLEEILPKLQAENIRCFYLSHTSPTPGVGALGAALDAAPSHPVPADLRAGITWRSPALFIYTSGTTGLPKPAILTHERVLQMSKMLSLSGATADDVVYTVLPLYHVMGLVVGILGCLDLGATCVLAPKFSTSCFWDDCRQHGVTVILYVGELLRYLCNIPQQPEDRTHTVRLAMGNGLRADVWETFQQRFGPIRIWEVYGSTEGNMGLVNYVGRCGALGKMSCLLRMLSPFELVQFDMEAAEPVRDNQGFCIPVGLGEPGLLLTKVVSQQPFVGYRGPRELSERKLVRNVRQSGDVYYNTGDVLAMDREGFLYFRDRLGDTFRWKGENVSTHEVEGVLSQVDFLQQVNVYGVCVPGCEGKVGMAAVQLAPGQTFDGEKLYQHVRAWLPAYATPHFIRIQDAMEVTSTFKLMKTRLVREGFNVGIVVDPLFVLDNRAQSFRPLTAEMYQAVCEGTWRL
Outline: (§1)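 HEK-293 cells stably expressing human FATP4, FATP2 or FATP5 were maintained in DMEM/10% FBS with 1 mg/ml G418. Cells were plated at 30,000–50,000/well overnight to 50–70% confluency. They were preincubated 30 min (5% CO2) with test compound, diluted from DMSO stock into HBSS with 20 mM HEPES, 4.5 g/L glucose and 0.1% fatty-acid-free BSA. Compound in quencher mix containing 2 μM C1-BODIPY-C12 was then added. Fluorescence (ex 488/em 515 nm, bottom read) was recorded every 2 min for 2 h, and uptake velocities were derived by linear regression.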

human FATP2 = human FATP2 (Homo sapiens, UniProt O14975); assay type: cell-based; conditions: for inhibition of FATP2-mediated LCFA uptake: result in words
Outline: as §1

[1] = tested on: primary human hepatocytes; experiment: FACS-based LCFA uptake assay, primary human hepatocytes; assay type: cell-based; conditions: 10 or 100 μM, viable cells
Outline: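 Suspended primary human hepatocytes were pretreated with test compound at 10 or 100 μM in DMEM (37°C, 5% CO2, 30 min). C1-BODIPY-C12 bound to 0.1% BSA was then added to a final 2 μM for 30 min at 37°C. Uptake was stopped on ice, and cells were centrifuged at 4°C and resuspended in cold PBS. Propidium iodide was added, and mean BODIPY fluorescence of 5000 viable PI-negative cells was taken from histogram plots.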

[2] = tested on: acute liver LCFA absorption; experiment: 1 week DCA/high-fat food feeding pilot; assay type: in vivo, mouse
[3] = tested on: hepatic triglyceride accumulation; experiment: Chronic bile acid injection during high-fat diet; assay type: in vivo, mouse; conditions: 3.2 mg/kg s.c. daily
Outline: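 Individually housed mice on a high-fat diet (60% calories from fat) received daily s.c. injections of test compound, 3.2 mg/kg in 20 μl DMSO, above the right hip for 47 days. Controls received DMSO vehicle. Mice were fasted 4 h and euthanised with CO2, and injection sites were checked for precipitate. Liver lysates were assayed for protein (BCA) and TAG.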

TGR5 = conditions: ref [33], [34]; cited from earlier work
FATP5 and FATP2 = experiment: Inhibition reversibility assay; assay type: cell-based, human; conditions: 30 min treatment followed by brief washes with PBS
[4] = tested on: primary mouse hepatocytes; experiment: XTT viability of primary mouse hepatocytes; assay type: cell-based; conditions: 48 hour treatment
hepatic LCFA uptake = experiment: Non-radioactive in vivo hepatic LCFA uptake assay; design: species or system mouse; conditions: for effect on in vivo hepatic LCFA uptake: WT mice, acute injection
[5] = tested on: primary mouse hepatocytes from C57Bl/6 animals; experiment: Quencher based LCFA uptake assay, wild-type mouse primary hepatocytes; assay type: cell-based
293 cells = experiment: XTT toxicity assay, stable 293 cell lines; assay type: cell-based, human; conditions: 48 hours
Outline: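 Stable 293 cells in DMEM/FBS were incubated overnight in 5% CO2. The indicated test compound or DMSO control was added, and after a further 48 h viability was measured with an XTT kit per the manufacturer's instructions.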

hepatic TAG content = experiment: 7 week bile acid supplemented high-fat diet feeding; assay type: in vivo, mouse; conditions: for body weight / caloric output over a 36h period / food intake / respiratory rate: 0.5mg/g in high fat food
[6] = tested on: Mouse primary hepatocytes; experiment: Uptake assay of radiolabeled compounds, primary hepatocytes; assay type: cell-based; conditions: 5 μM DCA
[7] = tested on: intestinal fatty acid absorption; experiment: Non-radioactive intestinal in vivo LCFA absorption assay; design: species or system mouse; conditions: gavage of olive oil/BODIPY-FFA with 0.05% DCA
Outline: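 Mice were gavaged with 200 μl of olive oil/20 μM BODIPY-FFA containing 0% or 0.05% bile acid. Blood was drawn at 0, 30, 60, 120 and 240 min after gavage, and serum fluorescence at 515 nm was read on a plate reader.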

hsFATP4 = hsFATP4 (Homo sapiens, UniProt Q6P1M0); experiment: Quencher-based LCFA uptake assay, FATP4 expressing 293 cells; assay type: cell-based; conditions: result in words
hsFATP4, sequence (Q6P1M0 whole entry): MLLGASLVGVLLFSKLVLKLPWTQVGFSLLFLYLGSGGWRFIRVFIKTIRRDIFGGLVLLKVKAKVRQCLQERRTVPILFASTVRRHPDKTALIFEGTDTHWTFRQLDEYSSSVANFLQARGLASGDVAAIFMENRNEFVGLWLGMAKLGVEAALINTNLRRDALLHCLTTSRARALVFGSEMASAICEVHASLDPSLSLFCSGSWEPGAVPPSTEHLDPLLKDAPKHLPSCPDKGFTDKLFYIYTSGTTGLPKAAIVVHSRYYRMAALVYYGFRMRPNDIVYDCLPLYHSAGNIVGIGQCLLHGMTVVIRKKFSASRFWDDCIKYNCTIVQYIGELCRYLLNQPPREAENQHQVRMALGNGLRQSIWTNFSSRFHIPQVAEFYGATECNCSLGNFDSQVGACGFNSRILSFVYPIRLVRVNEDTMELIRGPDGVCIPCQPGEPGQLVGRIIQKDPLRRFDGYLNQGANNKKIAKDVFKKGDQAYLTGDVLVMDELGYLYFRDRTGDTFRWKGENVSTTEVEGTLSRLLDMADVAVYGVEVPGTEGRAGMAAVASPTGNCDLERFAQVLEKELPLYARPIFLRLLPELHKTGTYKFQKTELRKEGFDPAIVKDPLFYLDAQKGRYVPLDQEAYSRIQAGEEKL
Outline: as §1

[8] = tested on: primary hepatocytes from FATP5-null animals; experiment: Quencher based LCFA uptake assay, FATP5-null mouse primary hepatocytes; assay type: cell-based; conditions: FATP5 KO
Outline: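 Primary hepatocytes from FATP5-null mice were isolated by portal-vein perfusion and collagenase digestion. Viability was checked by trypan blue, and cells were plated on collagen (150,000 cells/well) in DMEM/FBS with insulin-transferrin-selenium overnight. Test compound from DMSO stock in HBSS (20 mM HEPES, 4.5 g/L glucose, 0.1% fatty-acid-free BSA) was applied for 30 min. It was replaced by the same compound in quencher mix with 2 μM C1-BODIPY-C12. Bottom-read fluorescence (ex 488/em 515 nm) was taken every 2 min for 2 h, and velocities were obtained by linear regression.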

[9] = oral administration of UDCA; ref [41]; cited from earlier work
NASH = conditions: cited from earlier work

Structure (SMILES): C[C@H](CCC(=O)NCCS(=O)(=O)O)[C@H]1CC[C@H]2[C@@H]3[C@@H](O)C[C@@H]4C[C@H](O)CC[C@]4(C)[C@H]3CC[C@]12C [TUDCA, tauroursodeoxycholic acid]
- inhibition of FATP5-mediated LCFA uptake (human FATP5): did not inhibit
- inhibition of FATP2-mediated LCFA uptake (human FATP2): did not inhibit
- inhibition of LCFA uptake by primary human hepatocytes [1]: but not TUDCA

Structure (SMILES): C[C@H](CCC(=O)O)[C@H]1CC[C@H]2[C@@H]3CC[C@@H]4C[C@H](O)CC[C@]4(C)[C@H]3C[C@H](O)[C@]12C [DCA, deoxycholic acid]
- acute liver LCFA absorption ([2]; DCA 0 to 0.2% in high-fat food): dose dependent reduction
- circulating liver enzymes (serum AST) ([2]; DCA 0 to 0.2% in high-fat food): without causing a detectable increase
- circulating lipids in the form of TAG and cholesterol ([2]; dietary DCA 0.03%-0.4%): unchanged
- body weight ([3]; 47 days): nor did it affect food consumption or body weight
- food consumption ([3]; 47 days): nor did it affect food consumption or body weight
- respiration ([3]; 47 days): neither triggered an increase in respiration
- reduction in the triglyceride content of the liver ([3]; 47 days, WT): 68%
- triglyceride content of the liver ([3]; 47 days, WT, vehicle 6.6): 2.1 mg TAG/g protein
- liver TAG in FATP5-null animals ([3]; FATP5-null): did not cause a further reduction in liver TAG
- TGR5 activation (TGR5): activate TGR5 equally
- Reversible Inhibition (FATP5 and FATP2): reversible and Yes
- cytotoxicity to primary mouse hepatocytes (XTT) [4]: not associated with toxicity
- IC50 (human FATP5): 0.19 µM
- IC50 (human FATP2): 5 µM
- effect on in vivo hepatic LCFA uptake in FATP5 KO (hepatic LCFA uptake; FATP5 KO mice, 6.4mg/kg): abolished
- effect on in vivo hepatic LCFA uptake (hepatic LCFA uptake): inhibitory effect was observed
- acute reduction of hepatic LCFA uptake (hepatic LCFA uptake; in vivo, DCA injections): 31%
- inhibition of LCFA uptake by primary mouse hepatocytes [5]: inhibited hepatocyte LCFA uptake significantly
- toxicity (XTT assay) (293 cells): did not display any cytotoxicity
- body weight (hepatic TAG content; 7 weeks): Neither DCA nor LCA feeding resulted in changes
- caloric output over a 36h period (hepatic TAG content; 7 weeks): Neither DCA nor LCA feeding resulted in changes
- food intake (hepatic TAG content; 7 weeks): Neither DCA nor LCA feeding resulted in changes
- respiratory rate (hepatic TAG content; 7 weeks): Neither DCA nor LCA feeding resulted in changes
- lipid droplets in BODIPY-stained liver sections (hepatic TAG content; 0.05% DCA in high-fat diet): markedly reduced lipid droplets
- hepatotoxicity or fibrosis (ALT/AST assays, liver morphology) (hepatic TAG content; 0.05% DCA in high-fat diet, 49 days): did not lead to hepatotoxicity or fibrosis
- reduction in hepatic TAG content (hepatic TAG content; 0.05% in high-fat diet, 7 weeks): approximately 50%
- uptake of 2-deoxy-D-[3H]glucose/glucose mix [6]: without affecting uptake
- uptake of radiolabeled fatty acids ([6]; 20 μM fatty acid): inhibit the uptake of a wide range of fatty acids
- intestinal fatty acid absorption (labeled fatty acid in the circulation) [7]: not suppressed; also recorded: no significant effect
- inhibition of FATP4 LCFA uptake (hsFATP4): neither DCA, UDCA, nor LCA inhibited; also recorded: No inhibition
- inhibition of LCFA uptake by FATP5-null primary hepatocytes [8]: abolished

Structure (SMILES): C[C@H](CCC(=O)O)[C@H]1CC[C@H]2[C@@H]3CC[C@@H]4C[C@H](O)CC[C@]4(C)[C@H]3CC[C@]12C [LCA, lithocholic acid]
- body weight ([3]; 47 days): nor did it affect food consumption or body weight
- food consumption ([3]; 47 days): nor did it affect food consumption or body weight
- respiration ([3]; 47 days): neither triggered an increase in respiration
- inhibition of FATP5-mediated LCFA uptake (human FATP5): no inhibition
- inhibition of FATP2-mediated LCFA uptake (human FATP2): no inhibition
- effect on in vivo hepatic LCFA uptake (hepatic LCFA uptake): had no effect
- inhibition of LCFA uptake by primary mouse hepatocytes [5]: no inhibition
- body weight (hepatic TAG content; 7 weeks): Neither DCA nor LCA feeding resulted in changes
- caloric output over a 36h period (hepatic TAG content; 7 weeks): Neither DCA nor LCA feeding resulted in changes
- food intake (hepatic TAG content; 7 weeks): Neither DCA nor LCA feeding resulted in changes
- respiratory rate (hepatic TAG content; 7 weeks): Neither DCA nor LCA feeding resulted in changes
- effect on liver TAG content (hepatic TAG content; result in words, LCA in high-fat diet model): had no effect
- inhibition of FATP4 LCFA uptake (hsFATP4): neither DCA, UDCA, nor LCA inhibited; also recorded: No inhibition

Structure (SMILES): O=c1cc(-c2ccc([N+](=O)[O-])cc2)nc2c(-c3ccc(Cl)cc3)c(Cc3ccccc3)[nH]n12 [CB-5, 2-benzyl-3-(4-chlorophenyl)-5-(4-nitrophenyl)-1H-pyrazolo[5,1-b]pyrimidin-7-one, reference compound]
- Reversible Inhibition (FATP5 and FATP2): No (tox)
- IC50 (human FATP5): 7 µM
- IC50 (human FATP2): 18 µM
- toxicity (XTT assay) (293 cells): marked cytotoxicity

Structure (SMILES): C[C@H](CCC(=O)O)[C@H]1CC[C@H]2[C@@H]3[C@@H](O)C[C@@H]4C[C@H](O)CC[C@]4(C)[C@H]3CC[C@]12C [UDCA, ursodeoxycholic acid, reference compound]
- circulating UDCA levels [9]: over 17 μM
- Reversible Inhibition (FATP5 and FATP2): Yes
- cytotoxicity to primary mouse hepatocytes (XTT) [4]: without any detectable cytotoxic effects
- IC50 (human FATP5): 5 µM
- inhibition of LCFA uptake by primary human hepatocytes [1]: inhibited LCFA uptake
- inhibition of LCFA uptake by primary mouse hepatocytes [5]: inhibited LCFA uptake
- effect on hepatosteatosis and NASH versus placebo (NASH; 13–15 mg/kg/day over 2 years, 166 patients, ref [43]): did not produce an effective result as compared to placebo
- overall histology (NASH; 23–28 mg/kg/day for 18 months, 185 NASH patients, ref [44]): failed to improve the overall histology
- inhibition of FATP4 LCFA uptake (hsFATP4): neither DCA, UDCA, nor LCA inhibited; also recorded: No inhibition
- inhibition of LCFA uptake by FATP5-null primary hepatocytes [8]: failed to inhibited LCFA uptake
